Assay results from ChEMBL document CHEMBL2010670, “Discovery of a clinical stage multi-kinase inhibitor sodium (E)-2-{2-methoxy-5-[(2',4',6'-trimethoxystyrylsulfonyl)methyl]phenylamino}acetate (ON 01910.Na): synthesis, structure-activity relationship, and biological activity” (J Med Chem, 2011).

How the values were obtained:
Type in all cases: functional, cell-based
[1] = Cytotoxicity against human MES-SA cells assessed as cell viability after 96 hrs by trypan blue exclusion
Method in brief: (§1)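 Cells grown in DMEM or RPMI with 10% FBS and penicillin-streptomycin, seeded at 1.0 × 10⁵ cells/mL/well in 6-well dishes. Compound added at a range of concentrations 24 h after seeding. Viable cells counted by trypan blue exclusion from duplicate wells after 96 h of exposure; dose-response end point.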

[2] = Cytotoxicity against multidrug-resistant human MES-SA/Dx5 cells assessed as cell viability after 96 hrs by trypan blue exclusion; conditions: MES-SA/Dx5, 96 h
Method in brief: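 Cells grown in DMEM or RPMI with 10% FBS and 1 unit/mL penicillin-streptomycin, seeded at 1.0 × 10⁵ cells/mL/well in 6-well dishes; compound added 24 h later at various concentrations. After 96 h of treatment, viable cells counted by trypan blue exclusion in duplicate wells; dose-response end point.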

DU-145 = test: Cytotoxicity against human DU145 cells after 96 hrs by trypan blue exclusion assay; conditions: Homo sapiens, DU-145, 96 h; method in brief: as §1
K562 = test: Cytotoxicity against human K562 cells after 96 hrs by trypan blue exclusion assay; conditions: Homo sapiens, K562, 96 h; method in brief: as §1

Compound | IC50 [1] | IC50 [2] | IC50 (DU-145) | IC50 (K562)
CC(=O)O[C@H]1C(=O)[C@@]2(C)[C@H]([C@H](OC(=O)c3ccccc3)[C@]3(O)C[C@H](OC(=O)[C@H](O)[C@@H](NC(=O)c4ccccc4)c4ccccc4)C(C)=C1C3(C)C)[C@]1(OC(C)=O)CO[C@@H]1C[C@@H]2O [PACLITAXEL] | 4 nM | 750 nM | – | –
COc1cc(OC)c(/C=C/SCc2ccc(OC)c([N+](=O)[O-])c2)c(OC)c1 | – | – | 5000 nM | 5000 nM
COc1ccc(CS(=O)(=O)/C=C/c2c(OC)cccc2OC)cc1[N+](=O)[O-] | – | – | 20000 nM | 20000 nM
COc1cc(OC)c(/C=C/S(=O)(=O)Cc2ccc(OC)c(NCC(=O)O)c2)c(OC)c1 [RIGOSERTIB] | – | – | 75 nM | 7.5 nM
COc1ccc(CS(=O)(=O)/C=C/c2c(OC)cc(OCCCC(=O)O)cc2OC)cc1N | – | – | 25000 nM | 20000 nM
COc1cc(OC)c(/C=C/S(=O)(=O)Cc2ccc(F)c([N+](=O)[O-])c2)c(OC)c1 | – | – | 25000 nM | 25000 nM
COc1cc(OC)c(/C=C/S(=O)(=O)Cc2ccc(OC)c(NC(C(=O)O)c3ccc(Br)cc3)c2)c(OC)c1 (centres undefined) | – | – | 300 nM | 200 nM
COc1cc(OC)c(/C=C/S(=O)(=O)Cc2ccc(OC)c(NC(C(=O)O)c3ccc(Cl)cc3)c2)c(OC)c1 (centres undefined) | – | – | 400 nM | 250 nM
COc1ccc(CS(=O)(=O)/C=C/c2c(OC)cccc2OC)cc1N | – | – | 50 nM | 50 nM
COc1cc(OC)c(/C=C/S(=O)(=O)Cc2ccc(OC)c(NCCC(=O)O)c2)c(OC)c1 | – | – | 5000 nM | 5000 nM
COc1ccc(/C=C/S(=O)(=O)Cc2ccc(OC)c(N)c2)cc1 | – | – | 2500 nM | 2500 nM
COc1ccccc1/C=C/S(=O)(=O)Cc1ccc(OC)c([N+](=O)[O-])c1 | – | – | 20000 nM | 20000 nM
COc1ccc(/C=C/S(=O)(=O)Cc2ccc(OC)c(N)c2)c(OC)c1 | – | – | 500 nM | 500 nM
COc1ccc(CS(=O)(=O)/C=C/c2c(OC)cccc2OC)c(N)c1 | – | – | 750 nM | 750 nM
COC(=O)CCNc1cc(CS(=O)(=O)/C=C/c2c(OC)cc(OC)cc2OC)ccc1OC | – | – | 1500 nM | 1000 nM
COc1cc(OC)c(/C=C/S(=O)(=O)Cc2ccc(Cl)c(N)c2)c(OC)c1 | – | – | 10 nM | 10 nM
COc1ccc(CS(=O)(=O)/C=C/c2ccccc2OC)cc1N | – | – | 7500 nM | 7500 nM
COC(=O)CNc1cc(CS(=O)(=O)/C=C/c2cc(OC)c(OC)c(OC)c2)ccc1OC | – | – | 75000 nM | 30000 nM
COc1ccc(CS(=O)(=O)/C=C/c2cc(OC)c(OC)c(OC)c2)cc1NCC(=O)O | – | – | 5000 nM | 3000 nM

Compound | IC50 [1] | IC50 [2] | IC50 (DU-145) | IC50 (K562)
COc1cc(OC)c(/C=C/S(=O)(=O)Cc2ccc(OC)c(NC(C)(C)C(=O)O)c2)c(OC)c1 | – | – | 150 nM | 7.5 nM
COC(=O)CNc1cc(CS(=O)(=O)/C=C/c2c(OC)cc(OC)cc2OC)ccc1OC | – | – | 100 nM | 100 nM
COc1ccc(CS(=O)(=O)/C=C/c2c(OC)cc(O)cc2OC)cc1[N+](=O)[O-] | – | – | 5000 nM | 5000 nM
COc1cc(OC)c(/C=C/S(=O)(=O)Cc2ccc(Cl)cc2N)c(OC)c1 | – | – | 2500 nM | 2500 nM
COC(=O)C(F)(F)Nc1cc(CS(=O)(=O)/C=C/c2c(OC)cc(OC)cc2OC)ccc1OC | – | – | 250 nM | 250 nM
COc1ccc(CS(=O)(=O)/C=C/c2cc(F)c(F)cc2F)cc1N | – | – | 5000 nM | 15000 nM
COc1cc(OC)c(/C=C/S(=O)(=O)Cc2ccc(Br)c([N+](=O)[O-])c2)c(OC)c1 | – | – | 25000 nM | 25000 nM
COc1ccc(/C=C/S(=O)(=O)Cc2ccc(OC)c([N+](=O)[O-])c2)cc1 | – | – | 25000 nM | 25000 nM
COC(=O)C(Nc1cc(CS(=O)(=O)/C=C/c2c(OC)cc(OC)cc2OC)ccc1OC)c1ccc(Cl)cc1 (centres undefined) | – | – | 400 nM | 200 nM
COC(=O)C(Nc1cc(CS(=O)(=O)/C=C/c2c(OC)cc(OC)cc2OC)ccc1OC)c1ccccc1 (centres undefined) | – | – | 75 nM | 30 nM
COC(=O)C(Nc1cc(CS(=O)(=O)/C=C/c2c(OC)cc(OC)cc2OC)ccc1OC)c1ccc(Br)cc1 (centres undefined) | – | – | 300 nM | 200 nM
COC(=O)C(Nc1cc(CS(=O)(=O)/C=C/c2c(OC)cc(OC)cc2OC)ccc1OC)c1ccc(OC)cc1 (centres undefined) | – | – | 250 nM | 150 nM
COc1ccc(CS(=O)(=O)/C=C/c2cc(OC)c(OC)c(OC)c2)cc1N | – | – | 3000 nM | 250 nM
COc1cc(OC)c(/C=C/S(=O)(=O)Cc2ccc(F)c(N)c2)c(OC)c1 | – | – | 2500 nM | 2500 nM
COc1cc(OC)c(/C=C/S(=O)(=O)Cc2ccc(OC)c(N[C@@H](C)C(=O)O)c2)c(OC)c1 | – | – | 25 nM | 15 nM
COC(=O)C(C)(C)Nc1cc(CS(=O)(=O)/C=C/c2c(OC)cc(OC)cc2OC)ccc1OC | – | – | 2500 nM | 800 nM
COC(=O)[C@H](C)Nc1cc(CS(=O)(=O)/C=C/c2c(OC)cc(OC)cc2OC)ccc1OC | – | – | 750 nM | 200 nM
COc1ccc(CS(=O)(=O)/C=C/c2c(OC)cccc2OC)c([N+](=O)[O-])c1 | – | – | 50000 nM | 50000 nM
COC(=O)C(Nc1cc(CS(=O)(=O)/C=C/c2c(OC)cc(OC)cc2OC)ccc1OC)c1ccc(F)cc1 (centres undefined) | – | – | 300 nM | 800 nM

Compound | IC50 [1] | IC50 [2] | IC50 (DU-145) | IC50 (K562)
COc1cc(OC)c(/C=C/S(=O)(=O)Cc2ccc(OC)c(NC(F)(F)C(=O)O)c2)c(OC)c1 | – | – | 150 nM | 150 nM
COc1cc(OC)c(/C=C/S(=O)(=O)Cc2ccc(OC)c([N+](=O)[O-])c2)c(OC)c1 | – | – | 2500 nM | 2500 nM
COc1ccc(CS(=O)(=O)/C=C/c2c(OC)cc(O)cc2OC)cc1N | – | – | 200 nM | 300 nM
COc1cc(OC)c(/C=C/SCc2ccc(OC)c(N)c2)c(OC)c1 | – | – | 50 nM | 30 nM
COc1ccc(OC)c(/C=C/S(=O)(=O)Cc2ccc(OC)c(N)c2)c1 | – | – | 750 nM | 750 nM
COc1cc(OC)c(/C=C/S(=O)(=O)Cc2ccc(OC)c(NC(C(=O)O)c3ccccc3)c2)c(OC)c1 (centres undefined) | – | – | 20 nM | 15 nM
COc1cc(OC)c(/C=C/S(=O)(=O)Cc2ccc(OC)c(NC(C(=O)O)c3ccc(F)cc3)c2)c(OC)c1 (centres undefined) | – | – | 150 nM | 80 nM
COc1ccc(C(Nc2cc(CS(=O)(=O)/C=C/c3c(OC)cc(OC)cc3OC)ccc2OC)C(=O)O)cc1 (centres undefined) | – | – | 100 nM | 15 nM
COc1ccc(CS(=O)(=O)/C=C/c2c(OC)cc(OC)cc2OC)c(N)c1 | – | – | 25 nM | 25 nM
COc1ccc(CS(=O)(=O)/C=C/c2cc(OC)c(OC)cc2OC)cc1N | – | – | 250 nM | 250 nM
COc1cc(OC)c(/C=C/[S+]([O-])Cc2ccc(OC)c([N+](=O)[O-])c2)c(OC)c1 (centres undefined) | – | – | 15000 nM | 15000 nM
COc1cc(OC)c(/C=C/S(=O)(=O)Cc2ccc(OC)c(NC(C(=O)O)C(F)(F)F)c2)c(OC)c1 (centres undefined) | – | – | 20 nM | 75 nM
COc1cc(OC)c(/C=C/[S+]([O-])Cc2ccc(OC)c(N)c2)c(OC)c1 (centres undefined) | – | – | 40 nM | 20 nM
COC(=O)C(Nc1cc(CS(=O)(=O)/C=C/c2c(OC)cc(OC)cc2OC)ccc1OC)C(F)(F)F (centres undefined) | – | – | 250 nM | 250 nM
COc1cc(OC)c(/C=C/S(=O)(=O)Cc2cc(N)ccc2OC)c(OC)c1 | – | – | 7500 nM | 7500 nM
COc1ccc(CS(=O)(=O)/C=C/c2c(F)cc(F)cc2F)cc1N | – | – | 2000 nM | 800 nM
COc1cc(OC)c(/C=C/S(=O)(=O)Cc2ccc(Br)c(N)c2)c(OC)c1 | – | – | 750 nM | 750 nM
COc1cc(OC)c(/C=C/S(=O)(=O)Cc2ccc(OC)cc2[N+](=O)[O-])c(OC)c1 | – | – | 20000 nM | 20000 nM
COc1ccc(N)cc1CS(=O)(=O)/C=C/c1c(OC)cccc1OC | – | – | 25000 nM | 25000 nM
